ChEMBL document CHEMBL2150944, “Antimalarial activity of pyrroloiminoquinones from the Australian marine sponge Zyzzya sp” (J Med Chem, 2012)
Counter-ions that a name gives are not always drawn. Activity calls are given as the source filed them. No cut-off for these calls is given here.

Legend:
[1] = Selectivity index, ratio of IC50 for human HEK293 cells to IC50 for chloroquine-resistant Plasmodium falciparum Dd2; format: toxicity, cell-based; details: read-out: Ratio IC50
[2] = tested on: Plasmodium falciparum; assay: Antimalarial activity against chloroquine-resistant Plasmodium falciparum Dd2 assessed as growth inhibition after 72 hrs by DAPI staining; format: functional, organism-based; details: Dd2, 72 h
Procedure, shortened: (§1)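 P. falciparum 3D7 or Dd2 at 2% or 3% parasitemia, 0.3% hematocrit, exposed 72 h at 37 °C, 5% CO2. Staining with DAPI plus saponin and Triton X-100, 5 h at room temperature in the dark, then confocal imaging and automated counting of parasite spots. Percent inhibition is calculated against DMSO and 2 μM artemisinin controls.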

[3] = tested on: HEK293; assay: Cytotoxicity against human HEK293 cells assessed as growth inhibition after 72 hrs by Alamar blue assay; format: cell-based; details: HEK293, 72 h
Procedure, shortened: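 HEK293 adherent cells (3000/well) were incubated with compound for 72 h at 37 °C and 5% CO2. Medium was removed, then 10% Alamar Blue was added for 5−6 h. Fluorescence was read at ex 535/em 590 nm. Inhibition was normalised to DMSO and 10 μM puromycin controls. IC50 came from nonlinear variable-slope regression of % inhibition against log dose.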

[4] = Selectivity index, ratio of IC50 for human HEK293 cells to IC50 for chloroquine-sensitive Plasmodium falciparum 3D7; format: toxicity, cell-based; details: read-out: Ratio IC50
[5] = tested on: Plasmodium falciparum; assay: Antimalarial activity against chloroquine-sensitive Plasmodium falciparum 3D7 assessed as growth inhibition after 72 hrs by DAPI staining; format: functional, organism-based; details: 3D7, 72 h; procedure, shortened: as §1
[6] = tested on: Plasmodium falciparum; assay: Antimalarial activity against chloroquine-sensitive Plasmodium falciparum 3D7 ring stage assessed as growth inhibition at 75 nM after 10 hrs by [3H]-hypoxanthine incorporation assay; format: functional, organism-based
Procedure, shortened: (§2)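 Synchronous 3D7 rings (~10−16 h post-invasion) or trophozoites (~24−30 h post-invasion), 0.5% parasitemia, 5% hematocrit, exposed 4, 6 or 10 h to compound or 0.04% DMSO vehicle. Cultures are washed, plated in triplicate with 0.5 μCi 3H-hypoxanthine, and incorporation is counted after ~48−72 h. Percent growth is relative to matched vehicle controls, from at least two independent experiments.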

[7] = tested on: Plasmodium falciparum; assay: Antimalarial activity against chloroquine-sensitive Plasmodium falciparum 3D7 trophozoite stage assessed as growth inhibition at 75 nM after 10 hrs by [3H]-hypoxanthine incorporation assay; format: functional, organism-based; procedure, shortened: as §2
[8] = tested on: Plasmodium falciparum; assay: Antimalarial activity against chloroquine-sensitive Plasmodium falciparum 3D7 trophozoite stage assessed as growth inhibition at 150 nM after 10 hrs by [3H]-hypoxanthine incorporation assay; format: functional, organism-based; procedure, shortened: as §2
[9] = tested on: Plasmodium falciparum; assay: Antimalarial activity against chloroquine-sensitive Plasmodium falciparum 3D7 ring stage assessed as growth inhibition at 150 nM after 10 hrs by [3H]-hypoxanthine incorporation assay; format: functional, organism-based; procedure, shortened: as §2
[10] = tested on: HCT-116; assay: Cytotoxicity against human HCT116 cells; format: functional, cell-based
[11] = tested on: XRS6; assay: Cytotoxicity against Chinese hamster Xrs-6 cells; format: cell-based; details: Cricetulus griseus
[12] = target: DNA topoisomerase 2-alpha (Homo sapiens) (UniProt P11388); assay: Inhibition of topoisomerase 2 by decatenation assay
Sequence of DNA topoisomerase 2-alpha (Homo sapiens) (P11388 whole entry): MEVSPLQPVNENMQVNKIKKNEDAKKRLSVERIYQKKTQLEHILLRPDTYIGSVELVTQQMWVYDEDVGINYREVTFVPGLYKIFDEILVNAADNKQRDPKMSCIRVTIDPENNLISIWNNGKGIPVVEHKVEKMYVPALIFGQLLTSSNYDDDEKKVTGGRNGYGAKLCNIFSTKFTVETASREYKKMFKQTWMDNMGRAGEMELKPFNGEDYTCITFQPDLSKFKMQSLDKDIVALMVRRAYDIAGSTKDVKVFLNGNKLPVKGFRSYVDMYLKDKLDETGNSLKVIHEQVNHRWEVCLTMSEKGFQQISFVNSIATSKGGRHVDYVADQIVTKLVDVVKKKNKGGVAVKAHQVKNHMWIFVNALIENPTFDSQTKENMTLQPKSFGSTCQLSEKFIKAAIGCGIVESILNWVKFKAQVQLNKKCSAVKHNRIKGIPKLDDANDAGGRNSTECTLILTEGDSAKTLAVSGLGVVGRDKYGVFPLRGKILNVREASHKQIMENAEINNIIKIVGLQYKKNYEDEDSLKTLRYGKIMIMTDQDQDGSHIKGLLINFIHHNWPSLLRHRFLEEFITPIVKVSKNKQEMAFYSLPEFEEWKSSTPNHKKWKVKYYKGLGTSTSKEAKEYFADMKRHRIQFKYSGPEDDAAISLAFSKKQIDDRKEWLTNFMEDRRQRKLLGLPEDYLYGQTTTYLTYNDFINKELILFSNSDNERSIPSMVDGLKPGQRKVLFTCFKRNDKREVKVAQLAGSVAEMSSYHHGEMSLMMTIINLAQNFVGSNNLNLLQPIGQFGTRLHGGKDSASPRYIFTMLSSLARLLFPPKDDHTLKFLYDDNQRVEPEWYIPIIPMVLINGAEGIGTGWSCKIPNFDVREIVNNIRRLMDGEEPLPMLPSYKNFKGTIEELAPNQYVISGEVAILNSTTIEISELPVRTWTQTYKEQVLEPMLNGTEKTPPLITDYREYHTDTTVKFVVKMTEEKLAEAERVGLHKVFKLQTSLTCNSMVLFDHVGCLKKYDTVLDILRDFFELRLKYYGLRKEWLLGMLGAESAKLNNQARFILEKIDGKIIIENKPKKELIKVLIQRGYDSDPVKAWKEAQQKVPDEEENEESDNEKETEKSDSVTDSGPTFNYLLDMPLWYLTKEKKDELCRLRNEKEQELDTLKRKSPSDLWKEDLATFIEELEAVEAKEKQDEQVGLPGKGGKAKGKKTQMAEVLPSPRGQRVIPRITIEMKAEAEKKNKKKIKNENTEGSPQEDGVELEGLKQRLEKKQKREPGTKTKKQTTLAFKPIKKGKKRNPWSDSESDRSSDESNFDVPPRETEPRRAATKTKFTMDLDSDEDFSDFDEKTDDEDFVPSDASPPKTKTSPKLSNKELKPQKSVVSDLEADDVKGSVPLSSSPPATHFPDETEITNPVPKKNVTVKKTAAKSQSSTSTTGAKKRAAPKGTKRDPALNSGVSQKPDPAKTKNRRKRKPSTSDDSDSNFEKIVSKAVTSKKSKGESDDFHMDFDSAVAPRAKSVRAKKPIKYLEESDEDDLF

C[N+]1=C2C=C(N/C=C/c3ccc(O)cc3)C(=O)c3[nH]cc(c32)CC1 [MAKALUVAMINE L]
selectivity ratio [1]: 66 | IC50 [2]: 0.021 µM | IC50 [3]: 1.4 µM | selectivity ratio [4]: 35 | IC50 [5]: 0.04 µM

Cn1cc2c3c1C(=O)C(NCCc1ccc(O)cc1)=CC3=NCC2 [MAKALUVAMINE K TFA SALT]
selectivity ratio [1]: 4 | IC50 [2]: 0.3 µM | IC50 [3]: 1.1 µM | selectivity ratio [4]: 3 | IC50 [5]: 0.396 µM

C[C@@H]1CC[C@H]2[C@@H](C)C(=O)O[C@@H]3O[C@@]4(C)CC[C@@H]1[C@]32OO4
growth inhibition (GI) [6]: Active | growth inhibition (GI) [7]: Active | growth inhibition (GI) [8]: Active | growth inhibition (GI) [9]: Active

C[N+]1=C2C=C(N)C(=O)c3[nH]cc(c32)CC1 [MAKALUVAMINE C]
IC50 [10]: > 0.17 µM | IC50 [11]: 0.08 µM

O=C1C(NC2Cc3cc(Br)c(O)cc3S2)=CC2=NCCc3c[nH]c1c32 (centres undefined) [MAKALUVAMINE F]
IC50 [10]: > 0.17 µM | IC90 [12]: 25 µM | IC50 [11]: 0.08 µM

Cn1cc2c3c1C(=O)C(N)=CC3=NCC2 [MAKALUVAMINE A]
IC50 [10]: > 0.17 µM | IC90 [12]: 41 µM | IC50 [11]: 0.08 µM

Cn1cc2c3c1C(=O)C(N/C=C/c1ccc(O)cc1)=CC3=NCC2 [MAKALUVAMINE E]
IC50 [10]: > 0.17 µM | IC50 [11]: 0.08 µM
